# Assay outcomes from PubChem BioAssay.
# KCNK9 inh: KCNK9 potassium channel inhibitors, primary screen, HEK293 cells, thallium flux; Potassium channel subfamily K member 9 (Homo sapiens), Q9NPC2; FluxOR thallium flux fluorescence; hits give low values; B-score at 10 µM; 1.2% of 310,000 active; AID 488922, 2010;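 active = ratio B-score over 3 SD below the library mean, with starting fluorescence within 5 SD of its mean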;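 note: negative B-score means less thallium flux so channel inhibition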
# KCNQ1 act: potentiators or activators of KCNQ1 channel, primary screen, cell-based, thallium flux, high-throughput. Potassium voltage-gated channel subfamily KQT member 1 (Homo sapiens), P51787. CHO-K1 KCNQ1, thallium flux FluxOR fluorescence; hits give high values. B-score at 10 µM. 0.35% of 310,000 active. AID 2648, 2010;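 active = fluorescence ratio B-score, a plate-corrected score, at least three library SD, with initial intensity B-score within 5 SD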
#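 Assay system: stable KCNQ1 CHO-K1 line; medium: assay buffer, equal DMSO in all wells; timing: 90 min dye loading and 20 min compound exposure, both at room temperature; technique: kinetic FluxOR thallium fluorescence, 10-s 1-Hz baseline, 110-s post-stimulus read; read-out basis: B score of baseline-normalized fluorescence ratio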
# KCNK3 inh: human KCNK3 channel inhibitors, primary screen, CHO cells, FluxOR thallium flux, B-score; Potassium channel subfamily K member 3 (Homo sapiens), O14649; 0.84% of 340,000 active; B-score at 10 µM; FluxOR fluorescence; hits give low values;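 active = B-score under library mean minus 4 SD, starting fluorescence ratio at most library mean plus 5 SD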;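 note: more negative B-score means stronger inhibition of thallium flux through KCNK3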
# KCNQ1 inh: inhibitors of human KCNQ1 channel, primary screen, cell-based, thallium flux, high-throughput | 1.3% of 310,000 active | CHO-K1 KCNQ1, FluxOR thallium flux fluorescence; hits give high values | B-score at 10 µM | Potassium voltage-gated channel subfamily KQT member 1 (Homo sapiens), P51787;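 active = compounds whose thallium flux B-score, printed positive for inhibition, exceeds three library SD while starting fluorescence stays within three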;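 note: channel opened by potassium depolarization with thallium stimulus after 20 min compound exposure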
# hERG rescue: hERG rescue from dofetilide block, primary screen, cell-based, CHO-hERG, FluxOR thallium flux, dofetilide IC70. Voltage-gated inwardly rectifying potassium channel KCNH2 (Homo sapiens), Q12809. dofetilide IC70 present. activation (rescue from dofetilide block), less the hit threshold, % at 10 µM. 0.51% of 310,000 active. AID 1511, 2009;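 active = activation above the mean of controls blocked by dofetilide plus 5 SD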;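 note: thallium influx through hERG after potassium depolarization seen as dye fluorescence rise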
# Kir21 block: inhibitors of mouse Kir2.1 inward-rectifier potassium channel. B-score at 10 µM. Inward rectifier potassium channel 2 (Mus musculus), P35561. 0.85% of 310,000 active. HEK293-Kir2.1, FluxOR thallium flux fluorescence; hits give low values;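 active = fluorescence ratio B-score at or below minus 3 SD of library scores, with starting-brightness B-score within 2 SD, cut at about -4.2 in these data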;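 note: channel flux triggered by added potassium and thallium sulfate stimulus; B-score of peak minus minimum fluorescence over baseline after thallium stimulus; more negative B-score means stronger Kir2.1 block with less thallium influx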
# Target sequence (P35561 whole entry, looked up): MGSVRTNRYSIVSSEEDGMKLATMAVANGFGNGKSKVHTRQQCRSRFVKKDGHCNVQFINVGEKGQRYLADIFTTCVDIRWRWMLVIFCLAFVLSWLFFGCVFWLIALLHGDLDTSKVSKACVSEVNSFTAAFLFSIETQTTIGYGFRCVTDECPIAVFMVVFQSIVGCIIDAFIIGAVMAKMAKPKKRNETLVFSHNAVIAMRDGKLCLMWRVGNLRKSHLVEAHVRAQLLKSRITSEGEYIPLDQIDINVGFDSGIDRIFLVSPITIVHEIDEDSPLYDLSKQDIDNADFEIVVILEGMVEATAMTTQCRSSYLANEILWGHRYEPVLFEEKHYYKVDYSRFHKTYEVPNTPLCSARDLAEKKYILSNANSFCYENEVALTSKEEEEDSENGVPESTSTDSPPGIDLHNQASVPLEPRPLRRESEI
# KCNK9 inh conf: KCNK9 potassium channel inhibitors, confirmation, HEK293 cells, thallium flux, duplicate | shares compounds with KCNK9 inh | FluxOR thallium flux fluorescence | inhibition, % at 10 µM | 43% of 4,900 active | AID 492992, 2010;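 active = thallium signal inhibited by more than 5 SD of the compound-free buffer control wells, on both duplicate plates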;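 note: 0% = assay buffer control wells without compound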
# Kir2-1 spec: mouse Kir2.1 channel inhibition, confirmation, selectivity assay for KCNK9 modulator project, cell-based, HEK293, thallium flux | shares compounds with KCNK9 inh | Kir2.1 cells, FluxOR thallium flux fluorescence | inhibition, % at 10 µM | 4% of 4,900 active | AID 492993, 2010;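 active = thallium signal drop more than 5 SD beyond the mean of the no-compound control wells, seen in both duplicate plates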;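 note: signal is fluorescence rise after thallium addition divided by baseline fluorescence; plate controls were assay buffer only for no effect and full block by chlorpromazine control for full effect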
# HEK293 Tl ctr: thallium flux in non-induced HEK293 cells, confirmation, counter-screen for KCNK9 inhibitor project, cell-based, second counter screen, non-induced KCNK9-HEK293 | FluxOR thallium flux | 40% of 4,900 active | shares compounds with KCNK9 inh | AID 492997, 2010 | inhibition, % at 10 µM;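 active = thallium signal drop beyond 5 SD of the untreated control mean, on both duplicate plates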;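 note: plate controls were buffer only IC0 wells for no effect and SID17386958 at its maximal inhibitory level for full effect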
# KCNK3 inh conf: retest of human KCNK3 channel inhibitors, confirmation, CHO cells, FluxOR thallium flux, triplicate | FluxOR fluorescence; 0% buffer, 100% carvedilol maximal block | ratio percent of control, % at 10 µM | shares compounds with KCNK3 inh | 99% of 2,400 active | AID 651638, 2012;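 active = ratio percent of control, averaged over triplicates, above buffer control mean plus 5 SD, cut at about 64% in these data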;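 note: ratio is the fluorescence rise from min to max over baseline after thallium stimulus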
# KCNK3 uninduced: thallium flux inhibition in non-induced cells, primary screen, counter-screen for KCNK3 inhibitor project, cell-based, non-induced KCNK3 line, FluxOR thallium, triplicate; shares compounds with KCNK3 inh; thallium flux ratio (lower = more inhibition) at 10 µM; 40% of 2,400 active; AID 651747, 2012; non-induced KCNK3 parental cells; hits give low values;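 active = thallium flux ratio, averaged over three wells, more than 5 SD below the buffer control mean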;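 note: host cells are CHO cells without KCNK3 induction; ratio is peak minus trough fluorescence over baseline then normalized to buffer controls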
# An asterisk follows results filed as active; i = inactive; / = no result given. Shown are actives, neighbours in structure and some others; about 3.7% of the full set was active somewhere.
SMILES,KCNK9 inh,KCNQ1 act,KCNK3 inh,KCNQ1 inh,hERG rescue,Kir21 block,KCNK9 inh conf,Kir2-1 spec,HEK293 Tl ctr,others
Cc1ccc(C)c(OCC(=O)Nc2ccc(C(=O)O)cc2NC(=O)COc2cc(C)ccc2C)c1,i,i,i,i,-18.8,-0.37,i,i,i,
CCOCCOC(=O)Cn1cnc2scc(-c3ccc(C)cc3)c2c1=O,i,i,i,i,-5.4,1.53,i,i,i,
COc1cc(C2SCC(=O)N2c2nnc(C34CC5CC(CC(C5)C3)C4)s2)cc(OC)c1OC (stereo not drawn),i,i,i,i,-6.3,1.13,i,i,i,
Cc1cc(C)c(-c2csc(NC(=O)COC(=O)c3ccc4c(c3)OCO4)n2)c(C)c1,i,i,i,i,-2.7,-1.12,i,i,i,
COC(=O)c1cc(C)sc1NC(=S)N1CCN(CCc2ccccc2)CC1,i,i,-10.2*,i,-16.7,-0.44,i,i,i,KCNK3 inh conf=104.0*;KCNK3 uninduced=i
CCOn1c(=O)c(-c2cccc3ccccc23)[n+]([O-])c2ccccc21,i,i,i,i,-9.5,-0.68,/,/,/,
CCOc1ncccc1C(=O)OCC(=O)NCCc1ccc(S(N)(=O)=O)cc1,/,/,i,/,/,/,/,/,/,
CCn1cc(CCCC(=O)NCc2cccc(OC)c2)c2ccccc21,i,i,i,i,-5.7,-2.8,i,i,i,
COc1ccc(CCNS(=O)(=O)c2ccc(Br)s2)cc1,-9.22*,i,-9.42*,i,-8.9,-0.66,76.5%*,i,33.5%*,KCNK3 inh conf=116.3*;KCNK3 uninduced=i
CCOc1ccc(CCNC(=O)COC(=O)c2cccc(S(=O)(=O)N3CCCC3)c2)cc1OCC,-9.42*,i,-9.22*,i,-8.6,-1.29,38.5%*,i,36.5%*,KCNK3 inh conf=65.0*;KCNK3 uninduced=i
c1ccc(OCCN2CCN(Cc3nc(-c4ccc5c(c4)OCO5)no3)CC2)cc1,i,i,i,i,-6.0,-0.45,i,i,i,
Cc1ccc(C(=O)NNC(=O)c2ccoc2C)s1,/,/,i,/,/,/,/,/,/,
O=C(N/N=C/c1cccs1)c1ccccn1,i,i,i,i,-1.3,-0.21,/,/,/,
O=C(OCC(=O)N1CCCCC1)c1ccc2c(c1)C(=O)N(Cc1ccco1)C2=O,/,/,i,/,/,/,/,/,/,
COc1ccc(C)cc1S(=O)(=O)N(CC(=O)NCc1ccc(Cl)cc1)Cc1ccccc1,-10*,i,i,i,-10.9,0.75,i,i,39.5%*,
CCc1cc(/C(Cc2cscn2)=N\O)c(O)cc1O,i,i,i,i,-6.3,-2.06,/,/,/,
O=C(CSCc1ccccc1)N1CCN(c2cccc(C(F)(F)F)c2)CC1,i,i,i,i,-7.7,2.58,i,i,i,
CC(C)/C=C/CN1CCCC(N2CCN(c3cccc(Cl)c3)CC2)C1 (stereo not drawn),i,i,i,i,-9.7,-1.84,i,i,i,
CCOCCCNC(=S)N1CCCN(c2nc3c(C)c(C)ccc3cc2C#N)CC1,i,i,i,i,-12.8,-2.62,/,/,/,
O=[N+]([O-])c1cccc(C2CC(c3ccccc3)=NN2c2ccccc2)c1 (stereo not drawn),-10.1*,i,i,i,-5.0,1.52,56.5%*,i,28.0%*,KCNK3 inh conf=94.0*;KCNK3 uninduced=i
Cc1ccc(-c2cc(-c3ccco3)c(C#N)c(=O)[nH]2)cc1,i,i,i,i,-5.4,-0.27,/,/,/,
NCCc1c(-c2ccccc2)n(-c2ccccc2)c2ccccc12,-9.88*,i,i,13*,-31.1,-15.1*,54.5%*,62.5%*,36.5%*,KCNK3 inh conf=135.7*;KCNK3 uninduced=i
CC(C)(C)[C@H]1C=C(C(=O)NCc2ccccc2)O[C@@H](OCCCCO)C1,i,i,i,i,-4.0,-0.81,i,i,i,
CCCOc1ccccc1N/C(N)=N/c1nc(C)cc(C)n1,i,i,i,i,-14.3,-0.67,/,/,/,
Cc1cccc(Nc2nc(-c3ccc4c(c3)OCCO4)cs2)c1,i,i,i,i,-5.7,-2.55,i,i,i,
CCOc1ccc(OCCN2C(=O)NC(Cc3c[nH]c4ccccc34)C2=O)cc1 (stereo not drawn),i,i,i,i,-20.0,0.04,/,/,/,
CC(C)(C)c1cc(OC(=O)C2CCCC2)ccc1O,-8.19*,i,i,i,-12.9,1.85,58.0%*,i,i,
O=C(Nc1cccc(-c2cc3ccccc3oc2=O)c1)c1ccc(Br)o1,-8.67*,i,-10.7*,i,-10.6,1.04,33.5%*,i,i,KCNK3 inh conf=121.3*;KCNK3 uninduced=0.15*
Cc1nc(C(C)NC(=O)c2cc(COc3ccc(C)c(C)c3)on2)c(C)s1 (stereo not drawn),i,i,i,i,-8.5,-0.51,i,i,i,
Cc1cccc(C2c3[nH]c4ccccc4c3CCN2Cc2cccn2-c2ncccn2)c1 (stereo not drawn),-8.48*,i,-13.7*,i,-32.5,-1.78,i,i,32.5%*,KCNK3 inh conf=113.3*;KCNK3 uninduced=i
